Source: PMC10405366 (Molecular pharmaceutics, 2023)

Tests used:
[1] = tested on: MDA-MB-435; assay: Cell viability assay; assay type: cell-based, human; conditions: MDA-MB-435
How it was run: (§1)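 RPMI1640 (OVCAR3, OVCAR4, MDA-MB-435) or DMEM (OVCAR8, MDA-MB-231) was used, with 10% FBS and penicillin/streptomycin. Cells were STR-validated and kept below 20 passages. Cells were plated at 5000 per well overnight, then given test compound at final 0.95–250 nM (nine levels, 0.5% DMSO) for 72 h at 37 °C. Viability was read by CellTiter-Blue absorbance, and IC50 was taken relative to DMSO. Paclitaxel (0.39–100 nM) was the control, with three biological replicates.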

[2] = Mouse pharmacokinetics, plasma LC-MS/MS; assay type: in vivo; conditions: IV 0.285 mg/kg, initial PK time points, female C57BL/6 mice
[3] = tested on: OVCAR8; assay: 2D foci assay; assay type: cell-based, human; conditions: OVCAR8, 50 nM for 8 h, two weeks colony formation, relative to vehicle
How it was run: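 Cells were seeded at 200 per 60 mm dish and left to attach overnight. They were then exposed for 8 h to test compound (50 nM), DMSO vehicle or paclitaxel (10 nM). Medium was replaced and cells grew drug-free for about two weeks (15 days). Colonies were fixed in 4% paraformaldehyde, stained with 0.05% crystal violet, imaged and counted. There were three biological replicates, compared with vehicle by Dunnett's test.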

[4] = tested on: MDA-MB-231; assay: Cell viability assay; assay type: cell-based, human; conditions: MDA-MB-231
How it was run: as §1

[5] = tested on: female athymic nude (nu/nu) mice; assay: Tolerability study: hematology; assay type: in vivo, mouse
How it was run: (§2)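 Athymic nude mice (n = 5 per group) received test compound or the Tween80:Captex200:saline vehicle IP every 2 days for 14 days. About 2–4 h after the last dose, mice were killed with CO2 and blood was drawn by cardiac puncture. Complete blood counts and serum chemistry were run by a pathology core. Values are given as means ± SD, n = 3–5.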

[6] = tested on: female athymic nude (nu/nu) mice; assay: Tolerability study: serum chemistry; assay type: in vivo, mouse
How it was run: as §2

[7] = 0.114 mg/kg IP every 2 days, 14 days
[8] = 0.285 mg/kg IP every 2 days, 14 days
[9] = 1.14 mg/kg IP every 2 days, removed at 8 days
[10] = 0.570 mg/kg IP every 2 days, removed day 13

Question: What does the source list for CN1C(=O)[C@]23SS[C@@]1(C)C(=O)N2[C@H]1Nc2ccccc2[C@@]1([C@@]12c4ccccc4N[C@@H]1N1C(=O)[C@]4(C)SS[C@]1(C(=O)N4C)[C@H]2OC(=O)CCC(=O)O)[C@@H]3O [verticillin A succinate]?
Answer: cytotoxic activity [1]: pronounced cytotoxic activities; plasma concentration [2]: < 3 nM; foci formation [3]: completely abrogated foci formation; cytotoxic activity [4]: pronounced cytotoxic activities; MCH [5, 7]: 14.6 ± 0.2 pg; MCHC [5, 7]: 32.8 ± 0.6 g/dL; MCV [5, 7]: 44.4 ± 1.2 fL; MPV [5, 7]: 7.9 ± 0.2 fL; PCT [5, 7]: 0.754 ± 0.093%; PDW [5, 7]: 47.5 ± 2.5%; RBC [5, 7]: 8.95 ± 0.15 M/μL; RDW [5, 7]: 13.9 ± 0.4%; Reticulocyte # [5, 7]: 11.3 ± 12.9 K/μL; WBC # [5, 7]: 6.52 ± 1.73 K/μL; basophil # [5, 7]: 0.01 ± 0.01 K/μL; eosinophil # [5, 7]: 0.01 ± 0.01 K/μL; hematocrit [5, 7]: 39.7 ± 1.4%; hemoglobin [5, 7]: 13.0 ± 0.2 g/dL; lymphocyte # [5, 7]: 3.81 ± 1.09 K/μL; monocyte # [5, 7]: 0.36 ± 0.10 K/μL; neutrophil # [5, 7]: 2.33 ± 0.63 K/μL; nucleated RBCs # [5, 7]: 0 ± 0 K/μL; platelet # [5, 7]: 954 ± 118 K/μL; reticulocyte [5, 7]: 0.13 ± 0.14%; MCH [5, 8]: 14.7 ± 0.2 pg; MCHC [5, 8]: 32.9 ± 0.8 g/dL; MCV [5, 8]: 44.7 ± 0.9 fL; MPV [5, 8]: 7.7 ± 0.07 fL; PCT [5, 8]: 0.722 ± 0.072%; PDW [5, 8]: 48.2 ± 2.2%; RBC [5, 8]: 9.15 ± 0.22 M/μL; RDW [5, 8]: 14.1 ± 0.6%; Reticulocyte # [5, 8]: 6.3 ± 13.7 K/μL; WBC # [5, 8]: 5.99 ± 1.11 K/μL; basophil # [5, 8]: 0.01 ± 0.01 K/μL; eosinophil # [5, 8]: 0.02 ± 0.02 K/μL; hematocrit [5, 8]: 40.9 ± 1.2%; hemoglobin [5, 8]: 13.5 ± 1.8 g/dL; lymphocyte # [5, 8]: 3.12 ± 1.25 K/μL; monocyte # [5, 8]: 0.20 ± 0.08 K/μL; neutrophil # [5, 8]: 2.64 ± 0.54 K/μL; nucleated RBCs # [5, 8]: 0 ± 0 K/μL; platelet # [5, 8]: 938 ± 98 K/μL; reticulocyte [5, 8]: 0.07 ± 0.15%; MCH [5, 9]: 15.3 ± 0.4 pg; MCHC [5, 9]: 32.5 ± 1.1 g/dL; MCV [5, 9]: 47.2 ± 1.6 fL; MPV [5, 9]: 7.4 ± 0.1 fL; PCT [5, 9]: 0.701 ± 0.202%; PDW [5, 9]: 51.5 ± 1.4%; RBC [5, 9]: 9.49 ± 0.49 M/μL; RDW [5, 9]: 15.1 ± 0.2%; Reticulocyte # [5, 9]: 0 ± 0 K/μL; WBC # [5, 9]: 6.80 ± 1.14 K/μL; basophil # [5, 9]: 0.07 ± 0.10 K/μL; eosinophil # [5, 9]: 0.10 ± 0.16 K/μL; hematocrit [5, 9]: 44.7 ± 2.7%; hemoglobin [5, 9]: 14.5 ± 0.42 g/dL; lymphocyte # [5, 9]: 2.19 ± 0.61 K/μL; monocyte # [5, 9]: 0.18 ± 0.04 K/μL; neutrophil # [5, 9]: 4.26 ± 0.56 K/μL; nucleated RBCs # [5, 9]: 0 ± 0 K/μL; platelet # [5, 9]: 947 ± 271 K/μL; reticulocyte [5, 9]: 0 ± 0%; ALP [6, 7]: 139 ± 9 U/L; ALT [6, 7]: 39 ± 6 U/L; AST [6, 7]: 88 ± 10 U/L; BUN [6, 7]: 20 ± 1 mg/dL; GGT [6, 7]: 8 ± 0 U/L; albumin [6, 7]: 3.7 ± 0.2 g/dL; amylase [6, 7]: 1039 ± 215 U/L; calcium [6, 7]: 11.8 ± 0.3 mg/dL; cholesterol [6, 7]: 141 ± 12 mg/dL; creatine kinase [6, 7]: 160 ± 37 U/L; creatinine [6, 7]: 0.43 ± 0.02 mg/dL; globulin [6, 7]: 2.1 ± 0.2 g/dL; glucose [6, 7]: 225 ± 28 mg/dL; lipase [6, 7]: 55 ± 44 U/L; phosphorous [6, 7]: 11.7 ± 0.8 mg/dL; total bilirubin [6, 7]: 0.3 ± 0.1 mg/dL; total protein [6, 7]: 5.8 ± 0.3 g/dL; triglyceride [6, 7]: 247 ± 70 mg/dL; ALP [6, 8]: 133 ± 19 U/L; ALT [6, 8]: 47 ± 13 U/L; AST [6, 8]: 125 ± 18 U/L; BUN [6, 8]: 15 ± 1 mg/dL; GGT [6, 8]: 0 ± 1 U/L; albumin [6, 8]: 3.4 ± 0.2 g/dL; amylase [6, 8]: 1208 ± 75 U/L; calcium [6, 8]: 11.2 ± 0.7 mg/dL; cholesterol [6, 8]: 146 ± 13 mg/dL; creatine kinase [6, 8]: 214 ± 28 U/L; creatinine [6, 8]: 0.42 ± 0.8 mg/dL; globulin [6, 8]: 2.0 ± 0.2 g/dL; glucose [6, 8]: 235 ± 10 mg/dL; lipase [6, 8]: 74 ± 5 U/L; phosphorous [6, 8]: 11.9 ± 0.8 mg/dL; total bilirubin [6, 8]: 0.3 ± 0.0 mg/dL; total protein [6, 8]: 5.4 ± 0.3 g/dL; triglyceride [6, 8]: 262 ± 68 mg/dL; ALP [6, 10]: 89 ± 13 U/L; ALT [6, 10]: 48 ± 25 U/L; AST [6, 10]: 254 ± 138 U/L; BUN [6, 10]: 24 ± 8 mg/dL; GGT [6, 10]: 4 ± 3 U/L; albumin [6, 10]: 2.6 ± 0.9 g/dL; amylase [6, 10]: 1203 ± 240 U/L; calcium [6, 10]: 11.5 ± 0.9 mg/dL; cholesterol [6, 10]: 115 ± 23 mg/dL; creatine kinase [6, 10]: 1916 ± 1915 U/L; creatinine [6, 10]: 0.29 ± 0.05 mg/dL; globulin [6, 10]: 2.6 ± 1.1 g/dL; glucose [6, 10]: 172 ± 49 mg/dL; phosphorous [6, 10]: 15.5 ± 1.4 mg/dL; total bilirubin [6, 10]: 0.4 ± 0.1 mg/dL; total protein [6, 10]: 5.2 ± 0.4 g/dL; triglyceride [6, 10]: 128 ± 38 mg/dL; ALP [6, 9]: 74 ± 12 U/L; ALT [6, 9]: 121 ± 145 U/L; AST [6, 9]: 420 ± 438 U/L; BUN [6, 9]: 24 ± 4 mg/dL; GGT [6, 9]: 6 ± 4 U/L; albumin [6, 9]: 2.4 ± 0.8 g/dL; amylase [6, 9]: 1221 ± 520 U/L; calcium [6, 9]: 7.2 ± 5.3 mg/dL; cholesterol [6, 9]: 111 ± 10 mg/dL; creatine kinase [6, 9]: 582 ± 384 U/L; creatinine [6, 9]: 0.26 ± 0.05 mg/dL; globulin [6, 9]: 2.5 ± 0.8 g/dL; glucose [6, 9]: 141 ± 62 mg/dL; lipase [6, 9]: 84 ± 64 U/L; phosphorous [6, 9]: 12.2 ± 1.0 mg/dL; total bilirubin [6, 9]: 0.5 ± 0.3 mg/dL; total protein [6, 9]: 4.9 ± 0.4 g/dL; triglyceride [6, 9]: 266 ± 160 mg/dL
